In ChEMBL document CHEMBL3797104, “Triazole tethered C5-curcuminoid-coumarin based molecular hybrids as novel antitubulin agents: Design, synthesis, biological investigation and docking studies” (Eur J Med Chem, 2016):

How the values were obtained:
[1] = Cytotoxicity against human HCT116 cells assessed as growth inhibition at 50 uM after 48 hrs by SRB assay; assay type: functional; conditions: HCT-116, 48 h, read-out: GI
Procedure, shortened: (§1)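 Single-concentration screen at 50 µM. Cells grew 24 h at 37 °C, then had 48 h exposure in complete medium.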

[2] = Cytotoxicity against human COLO205 cells assessed as growth inhibition at 50 uM after 48 hrs by SRB assay; assay type: functional; conditions: COLO 205, 48 h, read-out: GI; procedure, shortened: as §1
[3] = Cytotoxicity against human THP1 cells assessed as growth inhibition at 50 uM after 48 hrs by SRB assay; assay type: functional; conditions: THP-1, 48 h, read-out: GI; procedure, shortened: as §1
[4] = Cytotoxicity against human PC3 cells assessed as growth inhibition at 50 uM after 48 hrs by SRB assay; assay type: functional; conditions: PC-3, 48 h, read-out: GI; procedure, shortened: as §1
[5] = Cytotoxicity against human COLO205 cells after 48 hrs by SRB assay; assay type: functional, cell-based; conditions: COLO 205, 48 h
Procedure, shortened: (§2)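 SRB assay in 96-well plates. Cells were seeded and grown 24 h at 37 °C in a CO2 incubator, then given test material in complete medium for a further 48 h. Cells were fixed with cold 50% TCA for 1 h at 4 °C, stained 30 min with 0.4% SRB in 1% acetic acid, and washed with […]. IC50 was taken from multi-concentration testing, run only for hybrids giving >70% inhibition at 50 µM in at least one line.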

[6] = Cytotoxicity against human THP1 cells after 48 hrs by SRB assay; assay type: functional, cell-based; conditions: THP-1, 48 h; procedure, shortened: as §2
[7] = Cytotoxicity against human HCT116 cells after 48 hrs by SRB assay; assay type: functional, cell-based; conditions: HCT-116, 48 h; procedure, shortened: as §2
Tubulin = assay: Inhibition of tubulin (unknown origin) polymerization measured after 1 hr by ELISA plate reader analysis; assay type: protein-complex assay, Homo sapiens
Procedure, shortened: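 Kit-based turbidity assay using tubulin (10 mg in general tubulin buffer with GTP). Compounds were diluted from DMSO stocks, preincubated 2 min at 37 °C in general tubulin buffer, then tubulin diluted in polymerization buffer (general and glycerol tubulin buffers plus GTP) was added. Absorbance at 340 nm was read after 1 h at 37 °C.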

COc1ccc(/C=C/C(=O)/C=C/c2ccc(OCc3cn(CCOc4cc(=O)oc5ccccc45)nn3)c(OC)c2)cc1OC
inhibition of growth at 50 µM [1]: 82% | inhibition of growth at 50 µM [2]: 80% | inhibition of growth at 50 µM [3]: 90% | inhibition of growth at 50 µM [4]: 19% | IC50 [5]: 6.78 µM | IC50 [6]: 2.34 µM | IC50 [7]: 4.71 µM | IC50 (Tubulin): 2.88 µM

COc1cc(/C=C/C(=O)/C=C/c2cccc3ccccc23)ccc1OCc1cn(CCOc2cc(=O)oc3ccccc23)nn1
inhibition of growth at 50 µM [1]: 83% | inhibition of growth at 50 µM [2]: 85% | inhibition of growth at 50 µM [3]: 89% | inhibition of growth at 50 µM [4]: 20% | IC50 [5]: 9.95 µM | IC50 [6]: 4.48 µM | IC50 [7]: 6.54 µM | IC50 (Tubulin): 7.65 µM

COc1cc(/C=C/C(=O)/C=C/c2cc(OC)c(OC)c(OC)c2)ccc1OCc1cn(CCOc2cc(=O)oc3ccccc23)nn1
inhibition of growth at 50 µM [1]: 89% | inhibition of growth at 50 µM [2]: 86% | inhibition of growth at 50 µM [3]: 99% | inhibition of growth at 50 µM [4]: 22% | IC50 [5]: 4.68 µM | IC50 [6]: 0.82 µM | IC50 [7]: 2.21 µM | IC50 (Tubulin): 1.55 µM
